The values that follow come from PubChem BioAssay AID623920 (The Scripps Research Institute Molecular Screening Center, 2012).

A word on the IC50: it is the point on the concentration scale where inhibition reaches its midpoint. One may read the pIC50 as the negative decadic logarithm of the IC50, by convention in mol/L.

pIC50: −log10 of the molar value. “And” between values parts separate entries of the source, which are not always exact repeats. Equal entries are not always repeated. The source made the active and inactive calls.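 Rule for the calls: active = compounds halving RecBCD DNA-cutting activity at 52000 nM or lower IC50; inactive = the rest.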

RecBCD enzyme subunit RecC (Escherichia coli (strain K12)) + RecBCD enzyme subunit RecB (Escherichia coli (strain K12)), sequence (P07648 whole entry, looked up): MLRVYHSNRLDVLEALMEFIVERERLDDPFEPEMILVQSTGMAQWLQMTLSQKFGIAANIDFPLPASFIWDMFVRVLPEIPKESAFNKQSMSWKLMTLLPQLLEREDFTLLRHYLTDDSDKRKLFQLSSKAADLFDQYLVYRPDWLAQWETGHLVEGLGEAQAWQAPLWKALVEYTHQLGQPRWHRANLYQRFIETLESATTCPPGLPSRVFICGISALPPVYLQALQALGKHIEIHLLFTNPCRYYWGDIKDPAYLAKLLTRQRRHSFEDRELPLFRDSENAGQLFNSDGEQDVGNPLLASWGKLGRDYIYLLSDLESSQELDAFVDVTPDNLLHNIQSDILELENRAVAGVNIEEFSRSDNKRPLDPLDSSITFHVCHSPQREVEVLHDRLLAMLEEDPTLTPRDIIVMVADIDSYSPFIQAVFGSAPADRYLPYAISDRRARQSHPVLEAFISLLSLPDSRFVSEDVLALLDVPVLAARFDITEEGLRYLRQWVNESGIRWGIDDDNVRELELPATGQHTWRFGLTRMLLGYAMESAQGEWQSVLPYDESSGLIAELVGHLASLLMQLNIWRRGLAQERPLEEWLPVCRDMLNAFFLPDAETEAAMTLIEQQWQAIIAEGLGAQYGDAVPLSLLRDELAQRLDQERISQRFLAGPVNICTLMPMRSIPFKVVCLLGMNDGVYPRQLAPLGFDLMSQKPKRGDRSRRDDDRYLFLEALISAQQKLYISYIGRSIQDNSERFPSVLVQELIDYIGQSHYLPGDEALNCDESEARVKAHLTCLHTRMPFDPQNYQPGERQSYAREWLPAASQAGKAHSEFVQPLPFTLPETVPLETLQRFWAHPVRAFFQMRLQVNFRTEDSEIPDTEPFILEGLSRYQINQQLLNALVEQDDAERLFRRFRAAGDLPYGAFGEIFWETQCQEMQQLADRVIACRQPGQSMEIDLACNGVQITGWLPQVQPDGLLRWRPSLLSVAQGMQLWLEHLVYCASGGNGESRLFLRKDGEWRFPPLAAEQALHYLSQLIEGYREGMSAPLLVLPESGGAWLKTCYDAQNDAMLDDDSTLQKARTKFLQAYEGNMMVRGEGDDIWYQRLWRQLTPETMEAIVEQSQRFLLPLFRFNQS
RecBCD enzyme subunit RecC (Escherichia coli (strain K12)) + RecBCD enzyme subunit RecB (Escherichia coli (strain K12)), sequence (P08394 whole entry, looked up): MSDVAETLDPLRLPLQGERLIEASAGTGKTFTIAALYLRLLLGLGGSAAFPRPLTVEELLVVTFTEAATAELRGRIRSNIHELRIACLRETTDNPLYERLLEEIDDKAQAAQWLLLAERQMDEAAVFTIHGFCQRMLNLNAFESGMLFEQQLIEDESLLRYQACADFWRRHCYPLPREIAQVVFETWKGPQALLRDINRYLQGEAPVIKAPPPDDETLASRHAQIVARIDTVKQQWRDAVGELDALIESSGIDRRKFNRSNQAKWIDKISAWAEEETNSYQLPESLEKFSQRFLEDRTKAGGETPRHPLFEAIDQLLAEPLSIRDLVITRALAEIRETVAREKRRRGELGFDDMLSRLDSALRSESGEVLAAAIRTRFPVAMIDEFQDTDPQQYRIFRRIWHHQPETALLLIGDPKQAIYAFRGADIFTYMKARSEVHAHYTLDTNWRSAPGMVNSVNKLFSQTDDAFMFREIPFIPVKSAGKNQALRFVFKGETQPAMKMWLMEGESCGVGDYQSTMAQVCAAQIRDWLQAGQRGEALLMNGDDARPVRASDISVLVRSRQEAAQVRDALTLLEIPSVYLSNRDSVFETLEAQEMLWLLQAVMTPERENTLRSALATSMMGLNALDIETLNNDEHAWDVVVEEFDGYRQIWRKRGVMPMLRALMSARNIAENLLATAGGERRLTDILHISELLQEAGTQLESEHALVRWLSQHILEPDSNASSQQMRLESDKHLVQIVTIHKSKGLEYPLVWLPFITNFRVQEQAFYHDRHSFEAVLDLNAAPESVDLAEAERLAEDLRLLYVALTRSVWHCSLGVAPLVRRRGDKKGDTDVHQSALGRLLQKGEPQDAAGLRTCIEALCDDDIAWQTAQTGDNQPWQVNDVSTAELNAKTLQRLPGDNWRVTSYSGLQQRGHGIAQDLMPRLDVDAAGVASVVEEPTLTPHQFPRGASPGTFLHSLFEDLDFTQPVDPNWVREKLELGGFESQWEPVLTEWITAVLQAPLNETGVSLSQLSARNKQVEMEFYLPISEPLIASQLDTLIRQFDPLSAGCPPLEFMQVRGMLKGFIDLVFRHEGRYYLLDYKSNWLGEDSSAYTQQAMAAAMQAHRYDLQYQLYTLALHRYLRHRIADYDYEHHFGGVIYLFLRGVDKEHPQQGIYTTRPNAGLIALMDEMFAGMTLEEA

The assay concerns the target RecBCD enzyme subunit RecC (Escherichia coli (strain K12)) + RecBCD enzyme subunit RecB (Escherichia coli (strain K12)) (UniProt P07648+P08394). Kind of assay: purified RecBCD nuclease inhibitors, dose response, counter-screen for AddAB inhibitor project, biochemical, radioactivity readout, powder samples (AID 623920). Particulars: [3H] dsDNA nuclease, TCA-soluble radioactivity. In outline:
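Material: purified E. coli RecBCD / Input: RecBCD enzyme at 0.15 units (4.5 nM) per reaction / Probe or stimulus: [3H] T7 dsDNA, 6 µM nucleotides / Timing: reaction 20 min, 37 °C / Signal: scintillation counting of TCA-soluble radioactive DNA products / Read-out basis: IC50 from percent RecBCD activity / Control set: enzyme-free background / Replication: triplicate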
For `CC1(C)Cc2c(sc(NC(=O)c3ccco3)c2C#N)CO1`, the IC50 is > 100 µM (inactive).

With `CC(=O)Nc1ccc2nc(NC(=O)c3ccc([N+](=O)[O-])o3)sc2c1`, the IC50 was > 100 µM (inactive).

As to `Cc1ccc2nc(/C(C#N)=C\c3ccc([N+](=O)[O-])o3)[nH]c2c1`, the IC50 is > 100 µM (inactive).

`CCn1cc(C(=O)O)c(=O)c2cnc(N3CCN(C(=S)NC(C)c4ccccc4)CC3)nc21` (stereo unspecified): the negative-log IC50 (pIC50) is 4.74.

As to `O=C(Nc1cccc(NC(=O)c2ccccc2Cl)c1)c1ccc([N+](=O)[O-])o1`, the IC50 is > 100 µM (inactive).

For `C=CCn1c(Sc2ncc([N+](=O)[O-])s2)n[nH]c1=O`, the IC50 was > 166 µM (inactive).

With `CCn1cc(C(=O)O)c(=O)c2cnc(N3CCN(C(=S)NCc4ccccc4)CC3)nc21`, the negative-log IC50 (pIC50) is 4.70.

For the compound `N#Cc1c(NC(=O)c2ccccc2C(=O)O)sc2c1CCCC2`, the IC50 was > 100 µM (inactive).

`Cc1sc(NC(=O)c2ccc(Br)o2)c(C#N)c1C`: the pIC50 is 4.33.

Take `CCn1cc(C(=O)O)c(=O)c2cnc(N3CCN(C(=S)NC4CC5CCC4C5)CC3)nc21` (stereo unspecified): the IC50 entry is “inactive”.

As to `N#Cc1c(NC(=O)c2ccccc2)sc2c1CCC2`, the IC50 is > 100 µM (inactive).

Regarding `N#Cc1c(NC(=O)c2cnccn2)sc2c1CCCC2`, the pIC50 was 4.48 and 4.38.

For the compound `O=C(Nc1ncccn1)c1ccc([N+](=O)[O-])o1`, the IC50 was > 100 µM (inactive).

Take `O=C(OCC(=O)c1cccs1)c1ccc([N+](=O)[O-])o1`: the IC50 was > 100 µM (inactive).

As for `N#Cc1c(NC(=O)c2cccc(F)c2)sc2c1CCCC2`, the IC50 is > 100 µM (inactive).

`N#Cc1c(NC(=O)c2ccc([N+](=O)[O-])o2)sc2c1CCC2`: the pIC50 was 4.29.

As to `Cc1cccnc1NC(=O)c1ccc([N+](=O)[O-])o1`, the IC50 is > 100 µM (inactive).

With `CCn1cc(C(=O)O)c(=O)c2cc(F)c(N3CCN(C(=S)Nc4ccccc4C(F)(F)F)CC3)cc21`, the pIC50 was 4.40.

For the compound `N#Cc1c(NC(=O)c2ccc(-c3ccccc3[N+](=O)[O-])o2)sc2c1CCCC2`, the IC50 is > 100 µM (inactive).

Take `N#Cc1c(NC(=O)c2ccco2)sc2c1CCC2`: the IC50 result is “inactive”.

Take `O=C(Nc1ccc(N2CCOCC2)cc1)c1ccc([N+](=O)[O-])o1`: the IC50 is > 100 µM (inactive).

For the compound `CCn1cc(C(=O)O)c(=O)c2cnc(N3CCN(C(=S)Nc4ccccc4C(F)(F)F)CC3)nc21`, the negative logarithm of the IC50 (pIC50) is 4.89 and 4.40.

As for `O=C(NCc1cccnc1)c1ccc([N+](=O)[O-])o1`, the IC50 was > 100 µM (inactive).

As for `CCn1cc(C(=O)O)c(=O)c2cnc(N3CCN(C(=S)NC(=O)c4cccc(C)c4)CC3)nc21`, the pIC50 is 5.05.

On to `Cc1ccc(C(=O)Nc2sc3c(c2C#N)CCCCC3)o1`, for which the IC50 is > 100 µM (inactive).

Take `CNC(=O)c1c(NC(=O)c2nc(SCc3ccccc3)ncc2Cl)sc2c1CCCC2`: the IC50 result is “inactive”.

On to `CCn1cc(C(=O)O)c(=O)c2cnc(N3CCN(C(=S)Nc4cccc(C(F)(F)F)c4)CC3)nc21`, for which the negative logarithm of the IC50 (pIC50) was 5.40.

In the case of `NC(=O)c1ccsc1NC(=O)COC(=O)c1ccc([N+](=O)[O-])o1`, the IC50 is > 100 µM (inactive).

For the compound `CCn1cc(C(=O)O)c(=O)c2cc(F)c(N3CCN(C(=S)Nc4cccc(C(F)(F)F)c4)CC3)cc21`, the pIC50 is 5.52.

For `COC(=O)c1c(-c2ccccc2)csc1NC(=O)c1cnccn1`, the pIC50 was 4.66.

As to `CCn1cc(C(=O)O)c(=O)c2cnc(N3CCN(C(=S)Nc4ccc(Cl)cc4)CC3)nc21`, the negative-log IC50 (pIC50) was 4.96.
